Source: ChEMBL document CHEMBL5550111, “Design, synthesis and biological evaluation of aryloxy thiophosphoramidate triesters of anticancer nucleoside analogues” (Bioorg Med Chem, 2024)
pIC50: −log10 of the molar value.

Key:
MIA PaCa-2 [1] = experiment: Cytotoxicity against human MIA PaCa-2 cells assessed as inhibition of cell viability incubated for 72 hrs by MTS assay; format: functional, cell-based; conditions: MIA PaCa-2, 72 h
Summary of the method: (§1)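 Cells seeded at 0.5 to 100 × 10^3 per well the day before treatment, then exposed for 72 h to 9 serial concentrations (3.16-fold dilutions, top 198 μM), in duplicate. MTS added for a final 4 h at 37 °C and absorbance read. IC50 is the concentration giving 50% loss of viability. MI% is the maximum inhibition over the tested range.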

MIA PaCa-2 [2] = experiment: Cytotoxicity against human MIA PaCa-2 cells assessed as maximum inhibition of cell viability upto 198 uM incubated for 72 hrs by MTS assay relative to control; format: functional; conditions: up to 198 µM
Summary of the method: (§2)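 Cells seeded at 0.5 to 100 × 10^3 per well the day before drug addition, then exposed to compound for 72 h. MTS added afterwards, with a further 4 h at 37 °C, and absorbance read. Tested in duplicate at 9 serial 3.16-fold dilutions, top concentration 198 μM. MI% is the maximum inhibition of viability across the tested range.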

[3] = Cytotoxicity against human T24/83 cells assessed as inhibition of cell viability incubated for 72 hrs by MTS assay; format: functional, cell-based; conditions: T24/83, 72 h; summary of the method: as §1
[4] = Cytotoxicity against human T24/83 cells assessed as maximum inhibition of cell viability upto 198 uM incubated for 72 hrs by MTS assay relative to control; format: functional; conditions: up to 198 µM; summary of the method: as §2
5637 [5] = experiment: Cytotoxicity against human 5637 cells assessed as inhibition of cell viability incubated for 72 hrs by MTS assay; format: functional, cell-based; conditions: Homo sapiens, 5637, 72 h; summary of the method: as §1
5637 [6] = experiment: Cytotoxicity against human 5637 cells assessed as maximum inhibition of cell viability upto 198 uM incubated for 72 hrs by MTS assay relative to control; format: functional; conditions: up to 198 µM; summary of the method: as §2
PC-3 [7] = experiment: Cytotoxicity against human PC-3 cells assessed as inhibition of cell viability incubated for 72 hrs by MTS assay; format: functional, cell-based; conditions: PC-3, 72 h; summary of the method: as §1
PC-3 [8] = experiment: Cytotoxicity against human PC-3 cells assessed as maximum inhibition of cell viability upto 198 uM incubated for 72 hrs by MTS assay relative to control; format: functional; conditions: up to 198 µM; summary of the method: as §2
HT-29 [9] = experiment: Cytotoxicity against human HT-29 cells assessed as inhibition of cell viability incubated for 72 hrs by MTS assay; format: functional, cell-based; conditions: HT-29, 72 h; summary of the method: as §1
HT-29 [10] = experiment: Cytotoxicity against human HT-29 cells assessed as maximum inhibition of cell viability upto 198 uM incubated for 72 hrs by MTS assay relative to control; format: functional; conditions: up to 198 µM; summary of the method: as §2
COLO 205 [11] = experiment: Cytotoxicity against human COLO 205 cells assessed as inhibition of cell viability incubated for 72 hrs by MTS assay; format: functional, cell-based; conditions: COLO 205, 72 h; summary of the method: as §1
COLO 205 [12] = experiment: Cytotoxicity against human COLO 205 cells assessed as maximum inhibition of cell viability upto 198 uM incubated for 72 hrs by MTS assay relative to control; format: functional; conditions: up to 198 µM; summary of the method: as §2
MDA-MB-231 [13] = experiment: Cytotoxicity against human MDA-MB-231 cells assessed as inhibition of cell viability incubated for 72 hrs by MTS assay; format: functional, cell-based; conditions: MDA-MB-231, 72 h; summary of the method: as §1
MDA-MB-231 [14] = experiment: Cytotoxicity against human MDA-MB-231 cells assessed as maximum inhibition of cell viability upto 198 uM incubated for 72 hrs by MTS assay relative to control; format: functional; conditions: up to 198 µM; summary of the method: as §2
MCF7 [15] = experiment: Cytotoxicity against human MCF7 cells assessed as inhibition of cell viability incubated for 72 hrs by MTS assay; format: functional, cell-based; conditions: MCF7, 72 h
MCF7 [16] = experiment: Cytotoxicity against human MCF7 cells assessed as maximum inhibition of cell viability upto 198 uM incubated for 72 hrs by MTS assay relative to control; format: functional; conditions: up to 198 µM; summary of the method: as §2
A498 [17] = experiment: Cytotoxicity against human A498 cells assessed as inhibition of cell viability incubated for 72 hrs by MTS assay; format: functional, cell-based; conditions: A498, 72 h; summary of the method: as §1
A498 [18] = experiment: Cytotoxicity against human A498 cells assessed as maximum inhibition of cell viability upto 198 uM incubated for 72 hrs by MTS assay relative to control; format: functional; conditions: up to 198 µM; summary of the method: as §2
[19] = Cytotoxicity against human ACHN-luc2 cells assessed as inhibition of cell viability incubated for 72 hrs by MTS assay; format: functional, cell-based; conditions: ACHN-luc2, 72 h; summary of the method: as §1
[20] = Cytotoxicity against human ACHN-luc2 cells assessed as maximum inhibition of cell viability upto 198 uM incubated for 72 hrs by MTS assay relative to control; format: functional; conditions: up to 198 µM; summary of the method: as §2
CAKI-2 [21] = experiment: Cytotoxicity against human CAKI-2 cells assessed as inhibition of cell viability incubated for 72 hrs by MTS assay; format: functional, cell-based; conditions: CAKI-2, 72 h; summary of the method: as §1
CAKI-2 [22] = experiment: Cytotoxicity against human CAKI-2 cells assessed as maximum inhibition of cell viability upto 198 uM incubated for 72 hrs by MTS assay relative to control; format: functional; conditions: up to 198 µM; summary of the method: as §2
HepG2 [23] = experiment: Cytotoxicity against human HepG2 cells assessed as inhibition of cell viability incubated for 72 hrs by MTS assay; format: functional, cell-based; conditions: HepG2, 72 h; summary of the method: as §1
HepG2 [24] = experiment: Cytotoxicity against human HepG2 cells assessed as maximum inhibition of cell viability upto 198 uM incubated for 72 hrs by MTS assay relative to control; format: functional; conditions: up to 198 µM; summary of the method: as §2
RL [25] = experiment: Cytotoxicity against human RL cells assessed as inhibition of cell viability incubated for 72 hrs by MTS assay; format: functional, cell-based; summary of the method: as §1
RL [26] = experiment: Cytotoxicity against human RL cells assessed as maximum inhibition of cell viability upto 198 uM incubated for 72 hrs by MTS assay relative to control; format: functional; conditions: up to 198 µM; summary of the method: as §2
K562 [27] = experiment: Cytotoxicity against human K562 cells assessed as inhibition of cell viability incubated for 72 hrs by MTS assay; format: functional, cell-based; conditions: K562, 72 h; summary of the method: as §1
K562 [28] = experiment: Cytotoxicity against human K562 cells assessed as maximum inhibition of cell viability upto 198 uM incubated for 72 hrs by MTS assay relative to control; format: functional; conditions: up to 198 µM; summary of the method: as §2
KG-1 [29] = experiment: Cytotoxicity against human KG-1 cells assessed as inhibition of cell viability incubated for 72 hrs by MTS assay; format: functional, cell-based; conditions: KG-1, 72 h; summary of the method: as §1
KG-1 [30] = experiment: Cytotoxicity against human KG-1 cells assessed as maximum inhibition of cell viability upto 198 uM incubated for 72 hrs by MTS assay relative to control; format: functional; conditions: up to 198 µM; summary of the method: as §2
HL-60 [31] = experiment: Cytotoxicity against human HL-60 cells assessed as inhibition of cell viability incubated for 72 hrs by MTS assay; format: functional, cell-based; conditions: HL-60, 72 h; summary of the method: as §1
HL-60 [32] = experiment: Cytotoxicity against human HL-60 cells assessed as maximum inhibition of cell viability upto 198 uM incubated for 72 hrs by MTS assay relative to control; format: functional; conditions: up to 198 µM; summary of the method: as §2
MOLT-4 [33] = experiment: Cytotoxicity against human MOLT-4 cells assessed as inhibition of cell viability incubated for 72 hrs by MTS assay; format: functional, cell-based; conditions: MOLT-4, 72 h; summary of the method: as §1
MOLT-4 [34] = experiment: Cytotoxicity against human MOLT-4 cells assessed as maximum inhibition of cell viability upto 198 uM incubated for 72 hrs by MTS assay relative to control; format: functional; conditions: up to 198 µM; summary of the method: as §2

Nc1ncnc2c1ncn2[C@@H]1O[C@H](CO)C[C@H]1O [CORDYCEPIN]
pIC50 (MIA PaCa-2 [1]): 4.11 | Imax (MIA PaCa-2 [2]): 87% | pIC50 [3]: 4.00 | Imax [4]: 96% | pIC50 5637 [5]: 4.15 | Imax 5637 [6]: 44% | pIC50 (PC-3 [7]): 4.07 | Imax (PC-3 [8]): 70% | pIC50 (HT-29 [9]): 4.58 | Imax (HT-29 [10]): 90% | pIC50 (COLO 205 [11]): 3.97 | Imax (COLO 205 [12]): 24% | pIC50 (MDA-MB-231 [13]): 4.10 | Imax (MDA-MB-231 [14]): 59% | pIC50 (MCF7 [15]): 4.34 | Imax (MCF7 [16]): 93% | pIC50 (A498 [17]): 4.07 | Imax (A498 [18]): 18% | pIC50 [19]: 4.11 | Imax [20]: 14% | pIC50 (CAKI-2 [21]): 4.03 | Imax (CAKI-2 [22]): 25% | pIC50 (HepG2 [23]): 4.11 | Imax (HepG2 [24]): 71% | pIC50 (RL [25]): 3.87 | Imax (RL [26]): 4% | pIC50 (K562 [27]): 4.02 | Imax (K562 [28]): 70% | pIC50 (KG-1 [29]): 4.05 | Imax (KG-1 [30]): 92% | pIC50 (HL-60 [31]): 3.84 | Imax (HL-60 [32]): 57% | pIC50 (MOLT-4 [33]): 4.07 | Imax (MOLT-4 [34]): 77%
